Experimental data from the RNAGym collection of RNA variant scans (doi:10.1126/science.aae0568).
Variants at the floor of the assay were thinned out.

B1: tRNA (parent)
chain: GUUCCGUUGGCGUAAUGGUAACGCGUCUCCCUCCUAAGGAGAAGACUGCGGGUUCGAGUCCCGUACGGAACG

Variants of: B1
Assay: yeast fitness relative to wild type (ratio to wild type); higher = fitter; tRNA-Arg(CCU), competitive growth, 37 C, YPD
Outline: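 Variants of the tRNA-Arg(CCU) gene were chemically synthesised with a 3% per-site mutation rate across 69 sites and placed at the native genomic locus in Saccharomyces cerevisiae. Six parallel replicates of the pooled strains were competed in YPD at 37°C for 24 hours, and gene amplicons from the start and end populations were read by 100-nucleotide paired-end sequencing. Darwinian fitness relative to wild type was derived from changes in genotype frequencies. Genotypes required ≥ 100 starting reads, and estimates < 0.5 were set to 0.5.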

U7C C29G G44C C60U and U7C G12A U13C U26C C60U cannot be ordered by yeast fitness: at most 0.5 for the first, at most 0.5 for the second.

Going from U7C G67A A69C to U7C A15C G38A A45G G52A C61G C66U, the yeast fitness falls from 0.534 to at most 0.5.

Compared with U7C C55A G67A, U7C U19C C34U G52A U59A is higher in yeast fitness: at most 0.5 for the first, 0.678 for the second.

First: U7A U19A U32C
Second: U7C C24A G67A
The yeast fitness of the first is higher: 0.829 for the first, at most 0.5 for the second.

U7C U19A C29A and U7C G41A A42C G50C C55A cannot be ordered by yeast fitness: at most 0.5 for the first, at most 0.5 for the second.

Compared with U7C G56A A65C, U7C C46G is higher in yeast fitness: 0.598 for the first, 0.943 for the second.

Going from U7C C46U to U7C U19A C31U C49U, the yeast fitness falls from 0.884 to 0.678.

First: U7C C30U G39C U64C
Second: U7A U64A
The yeast fitness of the first is lower: at most 0.5 for the first, 0.837 for the second.

U7A U28C C62G and U7C C30U C34A cannot be ordered by yeast fitness: at most 0.5 for the first, at most 0.5 for the second.

U7C U16A G41C U54C C66U and U7A U13A C46G C66U cannot be ordered by yeast fitness: at most 0.5 for the first, at most 0.5 for the second.

U7C A15C A40G U53G and U7C C30G U54C C61G cannot be ordered by yeast fitness: at most 0.5 for the first, at most 0.5 for the second.

Going from U7C A42U to U7A U32A A42U C60A, the yeast fitness falls from 0.728 to 0.619.

U7C C34A U59A and U7C C22U C49U C55A cannot be ordered by yeast fitness: at most 0.5 for the first, at most 0.5 for the second.

Compared with U7C A14G G23A G25A A36U A43U, U7C U16G G17A C49U C62A is higher in yeast fitness: at most 0.5 for the first, 0.506 for the second.

Going from U7C C27U A45C to U7C G25A U59C A69C, the yeast fitness falls from 0.609 to at most 0.5.

U7C G18A G50A U64A and U7C G10A C29U C30G C34A cannot be ordered by yeast fitness: at most 0.5 for the first, at most 0.5 for the second.

Compared with U7C A15C A40G A57G, U7C C24A C29G is lower in yeast fitness: 0.649 for the first, 0.594 for the second.

Going from U7C U16G A20G U26C C49G to U7C A37C A40C A45U A57C A70U, the yeast fitness rises from at most 0.5 to 0.555.

U7A U13A G23A and U7C U8A G23A cannot be ordered by yeast fitness: at most 0.5 for the first, at most 0.5 for the second.

U7C G9A A20U A36G C55G and U7C G25A U47C U64G G68C cannot be ordered by yeast fitness: at most 0.5 for the first, at most 0.5 for the second.

U7C U26C C31G U35C C46A C66A and U7C C22U A43U cannot be ordered by yeast fitness: at most 0.5 for the first, at most 0.5 for the second.

First: U7A U47A A65G
Second: U7C U13G C30U A65U
The yeast fitness of the first is lower: 0.523 for the first, 0.619 for the second.

U7C G56U A65U G68C and U7C A42C G58A cannot be ordered by yeast fitness: at most 0.5 for the first, at most 0.5 for the second.

Going from U7C G9A G23C A45C to U7C G18C A37G G51C, the yeast fitness rises from at most 0.5 to 0.697.

First: U7C U13C C24U C49U
Second: U7C G44A C46U A69C
The yeast fitness of the first is lower: at most 0.5 for the first, 0.698 for the second.

Going from U7C A43C A57G U59C A70G to U7C G12C A20C, the yeast fitness rises from at most 0.5 to 0.632.

Compared with U7C C31A U35G A42G, U7C A40U A42U U54A U64G is lower in yeast fitness: 0.591 for the first, at most 0.5 for the second.

Going from U7C C11U C31U C33G C49A G51A to U7C A14G G17A, the yeast fitness rises from at most 0.5 to 0.531.

Going from U7A U19A A20C A40G to U7A U26C A40G A43U C49A, the yeast fitness rises from at most 0.5 to 0.622.

Going from U7A U19G C60G to U7C G12A U13C U26C C61U G63A, the yeast fitness rises from at most 0.5 to 0.596.

U7C C11G C30G C33A A57C C61A and U7A U32G U35A cannot be ordered by yeast fitness: at most 0.5 for the first, at most 0.5 for the second.

First: U7A U26C A69U
Second: U7C C30A A42C C60U A69G
The yeast fitness of the first is higher: 0.574 for the first, at most 0.5 for the second.

Going from U7C C31U A57U to U7C C27G C33G G44A C61G, the yeast fitness falls from 0.539 to at most 0.5.

U7C A36C C61G C66U A69U and U7C C34U A70G cannot be ordered by yeast fitness: at most 0.5 for the first, at most 0.5 for the second.

First: U7C G68U
Second: U7C C24U A42G U54A C55G
The yeast fitness of the first is higher: 0.674 for the first, at most 0.5 for the second.

Going from U7A U47C A69C to U7C C29U C31A C66G G67U, the yeast fitness falls from 0.601 to at most 0.5.

Compared with U7C G10A C34A G63A, U7A U16A is higher in yeast fitness: 0.555 for the first, 0.743 for the second.

U7C C33U G39C G58A and U7C C11G C24U G48A C66U A70C cannot be ordered by yeast fitness: at most 0.5 for the first, at most 0.5 for the second.

Going from U7C A43C to U7C A43G, the yeast fitness falls from 0.88 to 0.841.

Compared with U7C A43U, U7C G67C is higher in yeast fitness: 0.949 for the first, 0.951 for the second.

U7C C11U A37C C60A and U7C U8G C27A A69U cannot be ordered by yeast fitness: at most 0.5 for the first, at most 0.5 for the second.

U7C G12A C24U and U7C A21U C22A cannot be ordered by yeast fitness: at most 0.5 for the first, at most 0.5 for the second.

U7A U16C G17A C29U C31A and U7C G39C C46U C49U G56A G68C cannot be ordered by yeast fitness: at most 0.5 for the first, at most 0.5 for the second.

U7C U26C G41C C46A and U7C G10C C46U G63C cannot be ordered by yeast fitness: at most 0.5 for the first, at most 0.5 for the second.

Compared with U7C A70G, U7C A20G U32G is lower in yeast fitness: 0.879 for the first, at most 0.5 for the second.

U7C U16G U28A and U7A U19A C29A cannot be ordered by yeast fitness: at most 0.5 for the first, at most 0.5 for the second.

First: U7C G44A
Second: U7C C62A
The yeast fitness of the first is higher: 0.807 for the first, 0.786 for the second.

First: U7C C49U U54C
Second: U7C G18C G38C C62A
The yeast fitness of the first is higher: 0.508 for the first, at most 0.5 for the second.

First: U7C A36C A57U C61A C66A
Second: U7C A36C A57U C61A C66G
The yeast fitness of the first is lower: at most 0.5 for the first, 0.537 for the second.

Going from U7C C27U A45U G48A C66U to U7C C61G, the yeast fitness rises from at most 0.5 to 0.634.

Going from U7C C61U to U7C A37G A42C C49G C61U, the yeast fitness falls from 0.959 to 0.504.

Going from U7C G58A to U7C G58C, the yeast fitness falls from 1.06 to 0.781.

First: U7C G10C C46U
Second: U7A U54C
The yeast fitness of the first is lower: 0.523 for the first, 0.734 for the second.

U7A U16C G17A C29U C31A U35C C66G G67U and U7C C49A G67A cannot be ordered by yeast fitness: at most 0.5 for the first, at most 0.5 for the second.

Going from U7C C31U A70U to U7C A14C A21C C46A, the yeast fitness falls from 0.658 to at most 0.5.

First: U7A U19A
Second: U7C A14C A70C
The yeast fitness of the first is higher: 0.752 for the first, 0.594 for the second.

Compared with U7A U47C, U7C C30U C34A A57U C66A is lower in yeast fitness: 0.785 for the first, 0.555 for the second.

Compared with U7C C46U A69U, U7C A69U is higher in yeast fitness: 0.842 for the first, 0.913 for the second.

Going from U7C C29G G67C to U7C C33U G63A, the yeast fitness falls from 0.651 to 0.54.

U7C U8C U26G and U7C A21C C34U C49U A69U cannot be ordered by yeast fitness: at most 0.5 for the first, at most 0.5 for the second.

U7C G18C C55G and U7A U13A C49A cannot be ordered by yeast fitness: at most 0.5 for the first, at most 0.5 for the second.

Compared with U7C A15G C61G C66U A69U, U7C C30G A40C A42G is higher in yeast fitness: at most 0.5 for the first, 0.534 for the second.

U7C C27U G48A C55A G63A and U7A U28A C61U U64A cannot be ordered by yeast fitness: at most 0.5 for the first, at most 0.5 for the second.

Going from U7C A20C A69C to U7C C22G, the yeast fitness rises from 0.615 to 0.842.

Compared with U7A U32C C33G, U7C G48C A70C is higher in yeast fitness: at most 0.5 for the first, 0.6 for the second.

Compared with U7C U16C C29U, U7C A36G A45U is higher in yeast fitness: at most 0.5 for the first, 0.569 for the second.

Compared with U7C C30A U54A A57C, U7A U8G C30G A70U is higher in yeast fitness: at most 0.5 for the first, 0.518 for the second.

First: U7C C11A C30G
Second: U7C G41A A42C G50C A69C
The yeast fitness of the first is lower: at most 0.5 for the first, 0.527 for the second.

First: U7C U8C
Second: U7C U8G
The yeast fitness of the first is higher: 0.976 for the first, 0.697 for the second.

U7C C61G C62U and U7C G12A C31U U47C cannot be ordered by yeast fitness: at most 0.5 for the first, at most 0.5 for the second.

Compared with U7C C11U, U7C C27A A69U is lower in yeast fitness: 0.886 for the first, at most 0.5 for the second.

Compared with U7C A21G C49U, U7C A14G G25A A43G A69C is lower in yeast fitness: 0.722 for the first, at most 0.5 for the second.

U7C U8C A21U A36U A37C and U7A U13A A69C cannot be ordered by yeast fitness: at most 0.5 for the first, at most 0.5 for the second.

U7C C30U G39C and U7C U16A C24G G41C cannot be ordered by yeast fitness: at most 0.5 for the first, at most 0.5 for the second.

Going from U7C C24G A45G to U7C G9C, the yeast fitness rises from at most 0.5 to 0.729.

First: U7C G25C
Second: U7C G25A
The yeast fitness of the first is lower: 0.822 for the first, 1.04 for the second.

U7A U16A C29U C60U C66G G68A and U7C G38C C49A A70C cannot be ordered by yeast fitness: at most 0.5 for the first, at most 0.5 for the second.

Going from U7C C30G G39A G41U G51C G52A to U7C C31U A43G U59A, the yeast fitness rises from at most 0.5 to 0.505.

Going from U7C G48A G68U A70C to U7C C30U C34A G52C, the yeast fitness falls from 0.542 to at most 0.5.

Compared with U7C A43C C55U, U7A U32C A65G is higher in yeast fitness: 0.543 for the first, 0.558 for the second.

First: U7C A37C
Second: U7C A37G
The yeast fitness of the first is higher: 0.862 for the first, 0.666 for the second.

U7C C11A C33A A36C G63C C66G and U7C G51C A57G cannot be ordered by yeast fitness: at most 0.5 for the first, at most 0.5 for the second.

First: U7C G17C U19C C24G G48C G51C U53C A57U C66U
Second: U7C G25A G41A A42C G50C A70G
The yeast fitness of the first is higher: 0.575 for the first, 0.569 for the second.

With U7C A14U G25C G39U C62G A65U the yeast fitness was at most 0.5.
